Results taken from ChEMBL document CHEMBL1148053, “(+)-(S)-dihydroaeruginoic acid, an inhibitor of Septoria tritici and other phytopathogenic fungi and bacteria, produced by Pseudomonas fluorescens” (1994).

Tests used:
[1] = system: Colletotrichum gloeosporioides; assay: Antifungal activity against Colletotrichum gloeosporioides DL5605 assessed as colony reduction at 200 ug/disk after 2 to 6 days by paper disk agar diffusion method relative to control; assay type: functional; design: scale not given: the % may be the effect or the level left
In short: (§1)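 Tested on one-fourth-strength potato dextrose agar. A 5-mm mycelial agar plug from the colony edge was placed at the dish centre. A 6-mm disc with the compound in Me₂CO and an Me₂CO-only control disc were set on opposite sides, each 30 mm from the plug. After 2-6 days, colony radii were measured along the line joining the discs. Values are the mean of nine (3 weighings × 3 discs), analysed by two-way ANOVA.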

Bacillus subtilis [2] = assay: Antibacterial activity against Bacillus subtilis Bs1091 at 200 ug/disk by paper disk agar diffusion method; assay type: functional; conditions: read-out: IZ
In short: (§2)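 Paper-disc agar-diffusion assay on Luria agar (tryptone, yeast extract, NaCl, agar), the medium used for maintaining and testing the bacteria. The compound was dissolved in Me₂CO and absorbed onto 6-mm paper discs at the stated amount per disc. Three separately weighed solutions were used, with three discs each, giving nine measurements per organism.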

Botrytis cinerea [3] = assay: Antifungal activity against Botrytis cinerea DL6050 assessed as colony reduction at 100 ug/disk after 2 to 6 days by paper disk agar diffusion method relative to control; assay type: functional; design: scale not given: the % may be the effect or the level left; in short: as §1
Botrytis cinerea [4] = assay: Antifungal activity against Botrytis cinerea DL6050 assessed as colony reduction at 200 ug/disk after 2 to 6 days by paper disk agar diffusion method relative to control; assay type: functional; design: scale not given: the % may be the effect or the level left; in short: as §1
Pantoea agglomerans [5] = assay: Antibacterial activity against Erwinia herbicola SM-824 at 200 ug/disk by paper disk agar diffusion method; assay type: functional; conditions: read-out: IZ; in short: as §2
Pseudomonas fluorescens [6] = assay: Antibacterial activity against Pseudomonas fluorescens PFM2 at 100 ug/disk by paper disk agar diffusion method; assay type: functional; conditions: read-out: IZ; in short: as §2
Staphylococcus [7] = assay: Antibacterial activity against Staphylococcus albus Sal1091-4 at 200 ug/disk by paper disk agar diffusion method; assay type: functional; conditions: read-out: IZ; in short: as §2
Zymoseptoria tritici [8] = assay: Antifungal activity against Septoria tritici ISR-SE93 assessed as diameter of zone of inhibition at 100 ug/disk after 2 to 6 days by paper disk agar diffusion method; conditions: read-out: IZ
Athelia rolfsii [9] = assay: Antifungal activity against Sclerotium rolfsii RG-1984 assessed as colony reduction at 200 ug/disk after 2 to 6 days by paper disk agar diffusion method relative to control; assay type: functional, Agroathelia rolfsii; design: scale not given: the % may be the effect or the level left
In short: (§3)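 Paper-disc agar-diffusion on one-fourth-strength PDA. Mycelial agar plug (5 mm) from culture edge placed at plate centre; 6-mm disc loaded with compound in Me2CO and Me2CO-only control disc set on opposite sides, each 30 mm from plug. After 2-6 days (per growth rate), colony radii measured along line joining disc centres. Three separate weighings × three discs (nine) per organism; two-way ANOVA.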

Rhizoctonia solani [10] = assay: Antifungal activity against Rhizoctonia solani DL5588 assessed as colony reduction at 100 ug/disk after 2 to 6 days by paper disk agar diffusion method relative to control; assay type: functional; design: scale not given: the % may be the effect or the level left; in short: as §1
[11] = system: Colletotrichum gloeosporioides; assay: Antifungal activity against Colletotrichum gloeosporioides DL5605 assessed as colony reduction at 100 ug/disk after 2 to 6 days by paper disk agar diffusion method relative to control; assay type: functional; design: scale not given: the % may be the effect or the level left; in short: as §1
Fusarium oxysporum [12] = assay: Antifungal activity against Fusarium oxysporum Fo0593-22 assessed as colony reduction at 100 ug/disk after 2 to 6 days by paper disk agar diffusion method relative to control; assay type: functional; design: scale not given: the % may be the effect or the level left; in short: as §1
Bacillus subtilis [13] = assay: Antibacterial activity against Bacillus subtilis Bs1091 at 100 ug/disk by paper disk agar diffusion method; assay type: functional; conditions: read-out: IZ; in short: as §2
Globisporangium ultimum [14] = assay: Antifungal activity against Pythium ultimum RG-5601 assessed as colony reduction at 100 ug/disk after 2 to 6 days by paper disk agar diffusion method relative to control; assay type: functional; design: scale not given: the % may be the effect or the level left; in short: as §3
Pantoea agglomerans [15] = assay: Antibacterial activity against Erwinia herbicola SM-824 at 100 ug/disk by paper disk agar diffusion method; assay type: functional; conditions: read-out: IZ; in short: as §2
Zymoseptoria tritici [16] = assay: Antifungal activity against Septoria tritici ISR-SE93 assessed as diameter of zone of inhibition at 200 ug/disk after 2 to 6 days by paper disk agar diffusion method; conditions: read-out: IZ
Pseudomonas fluorescens [17] = assay: Antibacterial activity against Pseudomonas fluorescens PFM2 at 200 ug/disk by paper disk agar diffusion method; assay type: functional; conditions: read-out: IZ; in short: as §2
Globisporangium ultimum [18] = assay: Antifungal activity against Pythium ultimum RG-5601 assessed as colony reduction at 200 ug/disk after 2 to 6 days by paper disk agar diffusion method relative to control; assay type: functional; design: scale not given: the % may be the effect or the level left; in short: as §3
Staphylococcus [19] = assay: Antibacterial activity against Staphylococcus albus Sal1091-4 at 100 ug/disk by paper disk agar diffusion method; assay type: functional; conditions: read-out: IZ; in short: as §2
Rhizoctonia solani [20] = assay: Antifungal activity against Rhizoctonia solani DL5588 assessed as colony reduction at 200 ug/disk after 2 to 6 days by paper disk agar diffusion method relative to control; assay type: functional; design: scale not given: the % may be the effect or the level left; in short: as §1
Fusarium oxysporum [21] = assay: Antifungal activity against Fusarium oxysporum Fo0593-22 assessed as colony reduction at 200 ug/disk after 2 to 6 days by paper disk agar diffusion method relative to control; assay type: functional; design: scale not given: the % may be the effect or the level left; in short: as §1
Athelia rolfsii [22] = assay: Antifungal activity against Sclerotium rolfsii RG-1984 assessed as colony reduction at 100 ug/disk after 2 to 6 days by paper disk agar diffusion method relative to control; assay type: functional, Agroathelia rolfsii; design: scale not given: the % may be the effect or the level left; in short: as §3

SMILES: O=C(O)[C@@H]1CSC(c2ccccc2O)=N1
- Activity [1]: 9%
- zone of inhibition at 200 µg/disc (Bacillus subtilis [2]): 19.7 mm
- Activity (Botrytis cinerea [3]): 36%
- Activity (Botrytis cinerea [4]): 46%
- zone of inhibition at 200 µg/disc (Pantoea agglomerans [5]): 10.4 mm
- zone of inhibition at 100 µg/disc (Pseudomonas fluorescens [6]): 0 mm
- zone of inhibition at 200 µg/disc (Staphylococcus [7]): 28.2 mm
- zone of inhibition at 100 µg/disc (Zymoseptoria tritici [8]): 0 mm
- Activity (Athelia rolfsii [9]): 52%
- Activity (Rhizoctonia solani [10]): 6%
- Activity [11]: 8%
- Activity (Fusarium oxysporum [12]): 5%
- zone of inhibition at 100 µg/disc (Bacillus subtilis [13]): 14.9 mm
- Activity (Globisporangium ultimum [14]): 12%
- zone of inhibition at 100 µg/disc (Pantoea agglomerans [15]): 8.2 mm
- zone of inhibition at 200 µg/disc (Zymoseptoria tritici [16]): 13 mm
- zone of inhibition at 200 µg/disc (Pseudomonas fluorescens [17]): 0 mm
- Activity (Globisporangium ultimum [18]): 33%
- zone of inhibition at 100 µg/disc (Staphylococcus [19]): 22 mm
- Activity (Rhizoctonia solani [20]): 17%
- Activity (Fusarium oxysporum [21]): 11%
- Activity (Athelia rolfsii [22]): 32%

SMILES: O=C(O)[C@H]1CSC(c2ccccc2O)=N1
- Activity [1]: 10%
- zone of inhibition at 200 µg/disc (Bacillus subtilis [2]): 13.3 mm
- Activity (Botrytis cinerea [3]): 27%
- Activity (Botrytis cinerea [4]): 43%
- zone of inhibition at 200 µg/disc (Pantoea agglomerans [5]): 8.7 mm
- zone of inhibition at 100 µg/disc (Pseudomonas fluorescens [6]): 0 mm
- zone of inhibition at 200 µg/disc (Staphylococcus [7]): 26.2 mm
- zone of inhibition at 100 µg/disc (Zymoseptoria tritici [8]): 0 mm
- Activity (Athelia rolfsii [9]): 53%
- Activity (Rhizoctonia solani [10]): 1%
- Activity [11]: 8%
- Activity (Fusarium oxysporum [12]): 8%
- zone of inhibition at 100 µg/disc (Bacillus subtilis [13]): 10.8 mm
- Activity (Globisporangium ultimum [14]): 22%
- zone of inhibition at 100 µg/disc (Pantoea agglomerans [15]): 6.7 mm
- zone of inhibition at 200 µg/disc (Zymoseptoria tritici [16]): 13 mm
- zone of inhibition at 200 µg/disc (Pseudomonas fluorescens [17]): 0 mm
- Activity (Globisporangium ultimum [18]): 43%
- zone of inhibition at 100 µg/disc (Staphylococcus [19]): 20.2 mm
- Activity (Rhizoctonia solani [20]): 5%
- Activity (Fusarium oxysporum [21]): 15%
- Activity (Athelia rolfsii [22]): 32%
